Data from ChEMBL document CHEMBL1144139, “Immunosuppressive diterpenoids from Tripterygium wilfordii” (1999).
Activity calls are given as the source filed them. No cut-off for these calls is given here.

Tests used:
Format in all cases: functional
[1] = tested on: PBMC; experiment: Immunosuppressive activity against human PBMC assessed as inhibition of LPS-induced IL8 production at 10 ug/ml after 24 hrs by ELISA
Method in brief: (§1)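 Heparinized whole blood from healthy volunteers, diluted to 30% in RPMI-1640 with penicillin/streptomycin, was mixed in equal volumes with LPS solution (3 µg/mL) and sample (3 mg/mL DMSO stock diluted 1:100; DMSO-only control). Incubated at 37 °C, 5% CO2. Supernatant cytokines measured by ELISA. Inhibition (%) = […] versus solvent control.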

[2] = tested on: PBMC; experiment: Immunosuppressive activity against human PBMC assessed as inhibition of LPS-induced IL2 production at 10 ug/ml after 24 hrs by ELISA; method in brief: as §1
[3] = tested on: PBMC; experiment: Immunosuppressive activity against human PBMC assessed as inhibition of LPS-induced IL1-beta production at 10 ug/ml after 24 hrs by ELISA; method in brief: as §1
[4] = tested on: PBMC; experiment: Immunosuppressive activity against human PBMC assessed as inhibition of LPS-induced IL4 production at 10 ug/ml after 24 hrs by ELISA; method in brief: as §1
[5] = tested on: PBMC; experiment: Immunosuppressive activity against human PBMC assessed as inhibition of LPS-induced TNFalpha production at 10 ug/ml after 24 hrs by ELISA; method in brief: as §1
[6] = tested on: PBMC; experiment: Immunosuppressive activity against human PBMC assessed as inhibition of LPS-induced IFN-gamma production at 10 ug/ml after 24 hrs by ELISA; method in brief: as §1
[7] = tested on: PBMC; experiment: Immunosuppressive activity against human PBMC assessed as inhibition of LPS-induced IL4 production at 0.3 ug/ml after 24 hrs by ELISA
[8] = tested on: PBMC; experiment: Immunosuppressive activity against human PBMC assessed as inhibition of LPS-induced IL2 production at 0.3 ug/ml after 24 hrs by ELISA
[9] = tested on: PBMC; experiment: Immunosuppressive activity against human PBMC assessed as inhibition of LPS-induced IL8 production at 0.3 ug/ml after 24 hrs by ELISA
[10] = tested on: PBMC; experiment: Immunosuppressive activity against human PBMC assessed as inhibition of LPS-induced IFN-gamma production at 0.3 ug/ml after 24 hrs by ELISA
[11] = tested on: PBMC; experiment: Immunosuppressive activity against human PBMC assessed as inhibition of LPS-induced TNFalpha production at 0.3 ug/ml after 24 hrs by ELISA
[12] = tested on: PBMC; experiment: Immunosuppressive activity against human PBMC assessed as inhibition of LPS-induced IL1-beta production at 0.3 ug/ml after 24 hrs by ELISA

C[C@@]12CCC[C@@](C)(C(=O)O)[C@@H]1CC[C@@]13C[C@@H](CC[C@H]12)[C@@H](CO)C3
inhibition at 10 µg/mL [1]: 4.2%
inhibition at 10 µg/mL [2]: 35%
inhibition at 10 µg/mL [3]: -6.1%
inhibition at 10 µg/mL [4]: 56.2%
inhibition at 10 µg/mL [5]: 0%
inhibition at 10 µg/mL [6]: 34%

C=C[C@]1(C)CC[C@@H]2[C@@]3(C)CCC[C@@](C)(C(=O)O)[C@@H]3CC[C@@]2(C)O1
inhibition at 10 µg/mL [1]: 65.2%
inhibition at 10 µg/mL [2]: 100%
inhibition at 10 µg/mL [3]: 36.1%
inhibition at 10 µg/mL [4]: 95.4%
inhibition at 10 µg/mL [5]: 49.9%
inhibition at 10 µg/mL [6]: 94%

C=C1C[C@H]2[C@@](C)(CO)C(=O)CC[C@]2(C)c2c(O)cc(C(C)C)c(OC)c21
Activity [1]: inactive
Activity [2]: inactive
Activity [3]: inactive
Activity [4]: inactive
Activity [5]: inactive
Activity [6]: inactive

CC(C)c1ccc2c(c1)CC[C@H]1[C@@](C)(CO)[C@@H](O)CC[C@]21C
Activity [1]: inactive
Activity [2]: inactive
Activity [3]: inactive
Activity [4]: inactive
Activity [5]: inactive
Activity [6]: inactive

C[C@@]12CCC[C@@](C)(C(=O)O)[C@@H]1CC[C@@]13C[C@@H](CC[C@H]12)[C@](C)(O)C3
Activity [1]: inactive
Activity [2]: inactive
Activity [3]: inactive
Activity [4]: inactive
Activity [5]: inactive
Activity [6]: inactive

C[C@]12C=CC(=O)C=C1CC[C@@H]1[C@@H]2[C@@H](O)C[C@@]2(C)[C@H]1CC[C@]2(O)C(=O)CO [PREDNISOLONE]
inhibition at 0.3 µg/mL [7]: 96.1%
inhibition at 0.3 µg/mL [8]: 93.9%
inhibition at 0.3 µg/mL [9]: 90.3%
inhibition at 0.3 µg/mL [10]: 95.4%
inhibition at 0.3 µg/mL [11]: 88.5%
inhibition at 0.3 µg/mL [12]: 88.5%

C[C@@]1(O)C[C@@]23CC[C@H]4[C@@]5(CCC[C@]4(C)C(=O)OC5)[C@@H]2CC[C@H]1C3 [TRIPTERIFORDIN]
inhibition at 10 µg/mL [1]: 96.6%
inhibition at 10 µg/mL [2]: 97.9%
inhibition at 10 µg/mL [3]: 75.7%
inhibition at 10 µg/mL [4]: 95.7%
inhibition at 10 µg/mL [5]: 76.8%
inhibition at 10 µg/mL [6]: 98.6%

C=C1C[C@H]2[C@@](C)(CO)C(=O)CC[C@]2(C)c2cc(O)c(C(C)C)cc21 [TRIPTOBENZENE M]
inhibition at 10 µg/mL [1]: -29.1%
inhibition at 10 µg/mL [2]: 55.6%
inhibition at 10 µg/mL [3]: 13.5%
inhibition at 10 µg/mL [4]: 40.1%
inhibition at 10 µg/mL [5]: 7.5%
inhibition at 10 µg/mL [6]: 54.1%

CC(C)c1ccc2c(c1)C(=O)C[C@H]1[C@@](C)(CO)C(=O)CC[C@]21C [TRIPTOBENZENE N]
inhibition at 10 µg/mL [1]: 15.4%
inhibition at 10 µg/mL [2]: 64.5%
inhibition at 10 µg/mL [3]: 37.9%
inhibition at 10 µg/mL [4]: -52.2%
inhibition at 10 µg/mL [5]: 13.3%
inhibition at 10 µg/mL [6]: 42.3%

C=C1C[C@H]2[C@@](C)(CO)[C@@H](O)CC[C@]2(C)C2=C1C(=O)C(C(C)C)=CC2=O [TRIPTOQUINONE C]
inhibition at 10 µg/mL [1]: -24.6%
inhibition at 10 µg/mL [2]: 64%
inhibition at 10 µg/mL [3]: 16.4%
inhibition at 10 µg/mL [4]: 66.4%
inhibition at 10 µg/mL [5]: -29.5%
inhibition at 10 µg/mL [6]: 89%
